Measurements taken from ChEMBL document CHEMBL3352211, “Ganoboninketals A-C, Antiplasmodial 3,4-seco-27-Norlanostane Triterpenes from Ganoderma boninense Pat” (J Nat Prod, 2014).

Assays:
RAW264.7 [1] = experiment: Cytotoxicity against mouse RAW264.7 cells assessed as reduction in cell viability at 200 uM; type: cell-based; conditions: raw264.7, 200 µM
Plasmodium falciparum = experiment: Antiplasmodial activity against Plasmodium falciparum 3D7 infected in human RBC assessed as reduction in parasitemia after 48 hrs by fluorescence assay; type: functional, organism-based; conditions: 3D7, 48 h
In short: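 P. falciparum 3D7 was grown in human RBCs in Albumax II-supplemented RPMI 1640. Assay cultures at 2% hematocrit and 1% parasitemia were exposed to compounds (DMSO solvent) for about 48 h at 37 °C. Parasite DNA was labelled with PicoGreen in TE buffer pH 7.5 with 2% Triton X-100 for 30 min in the dark and read at ex 485 / em 538 nm. IC50 came from linear interpolation; three independent experiments, each in triplicate.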

RAW264.7 [2] = experiment: Antiinflammatory activity in mouse RAW264.7 cells assessed as inhibition of NO production after 24 hrs by Griess assay; type: functional, cell-based; conditions: RAW264.7, 24 h
In short: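 RAW 264.7 mouse macrophages were kept in RPMI 1640 with 10% heat-inactivated FBS, penicillin and streptomycin at 37 °C and 5% CO2. They were seeded at 5 × 10^5 cells/mL. After 1 h, LPS (1 mg/mL as printed) and graded compound concentrations (DMSO solvent) were added for 24 h. Supernatant NO was measured by Griess reaction.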

A549 = experiment: Cytotoxicity against human A549 cells assessed as reduction in cell viability after 72 hrs by MTT assay; type: functional, cell-based; conditions: A549, 72 h
In short: (§1)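 Cells were exposed to compounds (DMSO solvent) for 72 h at 37 °C in 5% CO2. MTT (0.5 mg/mL in medium) was added for 4 h, and formazan was dissolved in DMSO and read at 540 nm. Inhibition rates were plotted against concentration to give IC50 (±SD); three independent experiments, each in triplicate.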

HeLa = experiment: Cytotoxicity against human HeLa cells assessed as reduction in cell viability after 72 hrs by MTT assay; type: functional, cell-based; in short: as §1

IC50 (Plasmodium falciparum) [µM] | IC50 (RAW264.7 [2]) [µM] | Compound | Activity (RAW264.7 [1]) | IC50 (A549) [µM] | IC50 (HeLa) [µM]
1.7 | 60.9 | C=C(C)[C@@H]1C[C@H](OC(C)=O)[C@]23OC[C@]4(CC(=O)[C@@H]2[C@@]1(C)CCC(=O)OC)[C@@]3(C)CC[C@@]41O[C@@]2(CC)CC[C@]1(C)O2 | Non-toxic | 35.8 | > 100
 | 53.7 | C[C@]12CCC(=O)C=C1CC[C@@H]1[C@@H]2[C@@H](O)C[C@@]2(C)[C@H]1CC[C@]2(O)C(=O)CO [HYDROCORTISONE] |  |  | 
7.9 | 24.3 | C=C(C)[C@@H]1CC(=O)C2=C(C(=O)C[C@]34CO[C@@]5(CC)CC[C@](C)(O5)[C@H]3CC[C@@]24C)[C@@]1(C)CCC(=O)OC | Non-toxic | > 100 | 65.5
4 | 98.3 | C=C(C)[C@@H]1C[C@H](OC(C)=O)C2=C(C(=O)C[C@]34CO[C@@]5(CC)CC[C@](C)(O5)[C@H]3CC[C@@]24C)[C@@]1(C)CCC(=O)OC | Non-toxic | 47.6 | > 100

Compound | IC50 (Plasmodium falciparum) [µM] | IC50 (RAW264.7 [2]) [µM] | Activity (RAW264.7 [1]) | IC50 (A549) [µM] | IC50 (HeLa) [µM]
C[C@@H]1CC[C@H]2[C@@H](C)C(=O)O[C@@H]3O[C@@]4(C)CC[C@@H]1[C@]32OO4 [ARTEMISININ] | 0.0304 |  |  |  | 
